Here are results for 8 compounds from paper PMC8805511 (Bioorganic & medicinal chemistry letters, 2021).

Read-outs that look alike come from different tables or passages of the source.

The nature of series [1]: T1/2 in mouse liver microsome assays. It is filed as in vitro ADME. The settings on record: liver microsomes. The essentials:
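Test compound incubated with mouse liver microsomes at 37 °C. The amount of unmodified compound remaining was measured after 30 min as a single-point stability read. T1/2 (min) was calculated from these incubations. Dextromethorphan served as the positive control.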
Background: Liver microsomes are vesicles of endoplasmic reticulum, rich in cytochrome P450 enzymes.

The nature of a further series: solubility. In kind it is physicochemical. The note with it: excluded from further study.
In another series the test system is HeLaC3 cells. The series is described as follows: total tau. In kind it is cell-based. The settings on record: 24 h, Western blot.
Series [2] is described as follows: mouse liver microsome stability, compound remaining after 30 minutes. In kind it is in vitro ADME. The note with it: unmodified compound remaining after incubation with mouse liver microsomes for 30 minutes at 37 °C.
For series [3] the following is noted: mouse liver microsome assays; cited from earlier work.
The next series relates to tau. The note with it: cited from earlier work.

For orientation: half-life means how long it takes for the measured level to halve. `CCn1c(=O)/c(=C2\Sc3cccc(Cl)c3N2C)s/c1=C\c1ccccn1` [Compound 5] returned a half-life in series [1] of about 20 min. As for `CCn1c(=O)/c(=C2\Sc3ccc(Cl)cc3N2C)s/c1=C\c1ccccn1` [Compound 6], the half-life in series [1] is about 20 min. In the case of `CCn1c(=O)/c(=C2\Sc3cccc(Cl)c3N2C)s/c1=C\c1ccncc1` [Compound 14], the solubility result in the series “solubility” was “poor solubility”. `CCn1c(=O)/c(=C2\Sc3ccc(Cl)cc3N2C)s/c1=C\c1ccncc1` [Compound 15]: the “cellular stress (levels of Hsp72 and Hsp90)” value in the series on HeLaC3 cells was “did not activate cellular stress”.

`CCn1c(=O)/c(=C2\Sc3cc(Cl)ccc3N2C)s/c1=C\c1ccncc1` [Compound 16] showed a half-life in series [1] of about 20 min. `CCn1c(=O)/c(=C2\Sc3c(Cl)cccc3N2C)s/c1=C\c1ccncc1` [Compound 17]: the solubility entry in the series “solubility” was “poor solubility”. Take `CCn1c(=O)/c(=C2\Sc3ccccc3N2C)s/c1=C\c1ccccn1` [YM-08]: the “Percentage at T30min” value in series [2] is listed as “below the limit of detection”. In series [3], the half-life entry is “less than three minutes”. As to YM-01, in the series with tau, the “concentration promoting tau degradation” value was ~ 1 μM.
